Laboratory results: ChEMBL document CHEMBL1909618, “Non-steroidal dissociated glucocorticoid agonists: indoles as A-ring mimetics and function-regulating pharmacophores” (Bioorg Med Chem Lett, 2011)
Activity calls are given as the source filed them. No cut-off for these calls is given here.

What was measured:
[1] = target: T1, Glucocorticoid receptor (Homo sapiens) (UniProt P04150); assay: Agonist activity at glucocorticoid receptor in HFF assessed as inhibition of IL1-induced IL-6 production after 18 to 24 hrs relative to Dexamethasone; format: functional
T1 sequence (whole entry): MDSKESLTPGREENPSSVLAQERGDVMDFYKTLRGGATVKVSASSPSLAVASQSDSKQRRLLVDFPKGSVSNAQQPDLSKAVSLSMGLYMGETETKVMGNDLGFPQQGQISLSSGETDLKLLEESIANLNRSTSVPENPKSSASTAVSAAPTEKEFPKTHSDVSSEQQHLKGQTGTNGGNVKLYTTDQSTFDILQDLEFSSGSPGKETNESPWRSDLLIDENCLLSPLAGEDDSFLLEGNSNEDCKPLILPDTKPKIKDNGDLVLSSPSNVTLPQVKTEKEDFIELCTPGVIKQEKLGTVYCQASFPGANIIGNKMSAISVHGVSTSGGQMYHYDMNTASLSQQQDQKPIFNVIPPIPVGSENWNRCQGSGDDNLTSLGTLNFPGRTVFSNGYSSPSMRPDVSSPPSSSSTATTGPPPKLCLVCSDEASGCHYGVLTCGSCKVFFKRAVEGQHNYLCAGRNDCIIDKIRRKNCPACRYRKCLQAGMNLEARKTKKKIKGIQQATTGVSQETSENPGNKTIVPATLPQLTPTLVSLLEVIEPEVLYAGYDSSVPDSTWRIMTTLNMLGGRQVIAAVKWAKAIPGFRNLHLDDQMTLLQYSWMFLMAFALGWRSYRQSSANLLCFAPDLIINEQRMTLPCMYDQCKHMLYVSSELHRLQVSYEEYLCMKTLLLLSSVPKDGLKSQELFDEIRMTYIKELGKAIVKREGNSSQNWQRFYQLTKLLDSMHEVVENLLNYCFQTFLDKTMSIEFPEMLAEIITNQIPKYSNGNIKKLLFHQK
Method in brief: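 Human foreskin fibroblasts stimulated with IL-1 (1 ng/mL) in the presence of test compound, incubated at 37 °C for 18–24 h. IL-6 in the culture medium was quantified by electrochemiluminescence, DELFIA or ELISA. IC50 and % maximal efficacy were reported.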

Glucocorticoid receptor [2] = target: T2, Glucocorticoid receptor (Homo sapiens, UniProt P04150); assay: Displacement of tetramethylrhodamine-labeled Dexamethasone from human recombinant glucocorticoid receptor expressed in baculovirus infected insect cells by fluorescence polarization assay
T2 sequence (P04150 whole entry): T1 sequence (whole entry)

Progesterone receptor = target: T3, Progesterone receptor (Homo sapiens, UniProt P06401); assay: Displacement of tetramethylrhodamine-labeled RU-486 from human recombinant progesterone receptor expressed in baculovirus infected insect cells by fluorescence polarization assay
T3 sequence (P06401 whole entry): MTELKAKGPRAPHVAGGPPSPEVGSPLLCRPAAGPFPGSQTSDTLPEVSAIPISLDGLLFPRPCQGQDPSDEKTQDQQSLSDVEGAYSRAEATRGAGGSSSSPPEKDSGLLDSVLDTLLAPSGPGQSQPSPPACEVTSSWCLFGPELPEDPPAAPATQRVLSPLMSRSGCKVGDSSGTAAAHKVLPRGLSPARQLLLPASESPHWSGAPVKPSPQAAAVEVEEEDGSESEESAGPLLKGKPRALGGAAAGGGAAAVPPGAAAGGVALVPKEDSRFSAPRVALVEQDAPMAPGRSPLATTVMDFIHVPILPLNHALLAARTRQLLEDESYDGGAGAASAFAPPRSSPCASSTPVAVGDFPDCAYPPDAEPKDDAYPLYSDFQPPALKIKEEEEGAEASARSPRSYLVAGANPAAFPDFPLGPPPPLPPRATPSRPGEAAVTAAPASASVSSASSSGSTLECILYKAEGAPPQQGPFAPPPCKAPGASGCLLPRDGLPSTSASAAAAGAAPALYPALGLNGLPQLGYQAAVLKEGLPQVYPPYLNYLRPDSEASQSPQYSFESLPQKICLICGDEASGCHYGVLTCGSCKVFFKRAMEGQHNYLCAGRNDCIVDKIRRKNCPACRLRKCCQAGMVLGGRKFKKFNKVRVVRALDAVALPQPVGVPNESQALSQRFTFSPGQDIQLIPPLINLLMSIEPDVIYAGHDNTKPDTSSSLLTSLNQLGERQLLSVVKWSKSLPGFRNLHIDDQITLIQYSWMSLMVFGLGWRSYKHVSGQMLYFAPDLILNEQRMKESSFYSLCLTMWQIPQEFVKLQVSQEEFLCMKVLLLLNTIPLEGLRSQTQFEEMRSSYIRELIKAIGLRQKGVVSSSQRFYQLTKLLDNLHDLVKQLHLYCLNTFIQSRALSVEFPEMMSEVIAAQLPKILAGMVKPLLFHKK
Method in brief: (§1)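 Fluorescence polarization competition assays with recombinant human receptors in lysates of baculovirus-infected insect cells. Reactions contained 1% DMSO and ran 1 h at room temperature.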

[3] = target: T4, Mineralocorticoid receptor (Homo sapiens, UniProt P08235); assay: Displacement of tetramethylrhodamine-labeled Dexamethasone from human recombinant mineralocorticoid receptor expressed in baculovirus infected insect cells by fluorescence polarization assay; method in brief: as §1
T4 sequence (P08235 whole entry): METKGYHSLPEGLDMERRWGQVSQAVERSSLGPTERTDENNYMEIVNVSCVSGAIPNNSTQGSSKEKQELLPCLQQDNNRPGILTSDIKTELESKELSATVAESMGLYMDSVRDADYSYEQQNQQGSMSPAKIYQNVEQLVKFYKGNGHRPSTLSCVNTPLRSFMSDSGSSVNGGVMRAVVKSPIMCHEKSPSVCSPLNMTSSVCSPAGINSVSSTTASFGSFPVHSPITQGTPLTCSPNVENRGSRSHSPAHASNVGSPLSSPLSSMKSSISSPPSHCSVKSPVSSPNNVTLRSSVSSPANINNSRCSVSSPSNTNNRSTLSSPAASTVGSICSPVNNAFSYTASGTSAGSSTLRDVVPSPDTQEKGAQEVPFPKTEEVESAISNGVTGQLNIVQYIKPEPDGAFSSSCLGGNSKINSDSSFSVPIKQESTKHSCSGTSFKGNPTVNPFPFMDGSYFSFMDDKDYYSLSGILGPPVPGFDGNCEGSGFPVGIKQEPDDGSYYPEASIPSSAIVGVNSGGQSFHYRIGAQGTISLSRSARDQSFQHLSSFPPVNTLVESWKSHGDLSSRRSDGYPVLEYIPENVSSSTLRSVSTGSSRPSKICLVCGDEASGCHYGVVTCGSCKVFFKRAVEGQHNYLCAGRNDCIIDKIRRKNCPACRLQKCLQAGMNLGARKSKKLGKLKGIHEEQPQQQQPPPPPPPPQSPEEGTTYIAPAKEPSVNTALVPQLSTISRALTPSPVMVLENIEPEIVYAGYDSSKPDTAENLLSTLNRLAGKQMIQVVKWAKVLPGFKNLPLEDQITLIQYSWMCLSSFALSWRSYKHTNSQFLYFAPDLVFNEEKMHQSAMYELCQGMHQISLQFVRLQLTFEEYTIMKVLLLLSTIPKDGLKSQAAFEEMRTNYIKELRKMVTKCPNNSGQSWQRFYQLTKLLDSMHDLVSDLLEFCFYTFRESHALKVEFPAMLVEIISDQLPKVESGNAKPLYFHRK

[4] = target: T1, Glucocorticoid receptor (Homo sapiens); assay: Transactivation activity of glucocorticoid receptor in HFF assessed as induction of aromatase activity by measuring beta-estradiol activity after 18 to 24 hrs by ELISA relative to Dexamethasone
Glucocorticoid receptor [5] = target: T2, Glucocorticoid receptor; assay: Agonist activity at glucocorticoid receptor in human HeLa cells transfected with luciferase gene linked to MMTV promoter assessed as luciferase transactivation activity; format: functional, cell-based
[6] = target: T1, Glucocorticoid receptor (Homo sapiens); assay: Agonist activity at glucocorticoid receptor in human HeLa cells transfected with luciferase gene linked to MMTV promoter assessed as luciferase transactivation activity relative to Dexamethasone; format: functional, cell-based
Method in brief: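 HeLa cells stably carrying an MMTV-luciferase construct were exposed to compound for 6 h at 37 °C, 5% CO2. Cells were then lysed and luminescence read with a Steady-Glo reagent. EC50 and % maximal efficacy were reported.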

Glucocorticoid receptor [7] = target: T2, Glucocorticoid receptor; assay: Transactivation activity of glucocorticoid receptor in HFF assessed as induction of aromatase activity by measuring beta-estradiol activity after 18 to 24 hrs by ELISA
Glucocorticoid receptor [8] = target: T2, Glucocorticoid receptor; assay: Agonist activity at glucocorticoid receptor in HFF assessed as inhibition of IL1-induced IL-6 production after 18 to 24 hrs; format: functional
Mus musculus [9] = assay: Antiinflammatory activity in po dosed mouse plasma assessed as inhibition of LPS-induced TNFalpha production administered 1 hr before LPS challenge measured after 1 hr; format: functional
Method in brief: (§2)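 Mice received compound orally in Cremophor RH 1 h before LPS challenge. Plasma TNF-α was measured 1 h after challenge. n = 8 per group; doses were 3 and 10 mg/kg.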

Mus musculus [10] = assay: Antiinflammatory activity in mouse plasma assessed as inhibition of LPS-induced TNFalpha production at 10 mg/kg, po administered 1 hr before LPS challenge measured after 1 hr; format: functional; method in brief: as §2
Homo sapiens [11] = species on record: Homo sapiens; assay: Selectivity ratio of IC50 for human recombinant glucocorticoid receptor to IC50 for human recombinant progesterone receptor
Homo sapiens [12] = species on record: Homo sapiens; assay: Selectivity ratio of IC50 for human recombinant glucocorticoid receptor to IC50 for human recombinant mineralocorticoid receptor
Mus musculus [13] = assay: Antiinflammatory activity in mouse plasma assessed as inhibition of LPS-induced TNFalpha production at 3 mg/kg, po administered 1 hr before LPS challenge measured after 1 hr; format: functional; method in brief: as §2

Compound | Efficacy [1] | IC50 (Glucocorticoid receptor [2]) | IC50 (Progesterone receptor) | IC50 [3] | Efficacy [4] | EC50 (Glucocorticoid receptor [5]) | Efficacy [6] | EC50 (Glucocorticoid receptor [7]; read-out: EC50) | IC50 (Glucocorticoid receptor [8]) | ED50 (Mus musculus [9]) | inhibition in vivo at 10 mg/kg (Mus musculus [10]) | Ratio IC50 (Homo sapiens [11]) | EC50 (Glucocorticoid receptor [7]) | Ratio IC50 (Homo sapiens [12]) | inhibition (Mus musculus [13]) | inhibition in vivo at 3 mg/kg (Mus musculus [13])
COc1ccc(F)cc1C(C)(C)C[C@@](O)(Cc1cc2cc(C#N)ccc2[nH]1)C(F)(F)F | 90% | 0.001 µM | 0.155 µM | 0.045 µM | 71% | 0.036 µM | 10% | 0.006 µM | 0.003 µM |  |  |  |  |  |  | 
CC(C)(C[C@@](O)(Cc1cc2ccccc2[nH]1)C(F)(F)F)c1cc(Br)cc2c1OCC2 |  |  |  |  |  |  |  |  |  | < 10 mg/kg | 61% |  |  |  |  | 
COc1ccc(F)cc1C(C)(C)CC(O)(Cc1cc2c(C#N)cccc2[nH]1)C(F)(F)F (racemic) | 91% | 0.005 µM | 0.44 µM | 0.225 µM | 91% |  |  | 0.021 µM | 0.008 µM |  |  | 90 |  |  |  | 
CCc1cccc2[nH]c(CC(O)(CC(C)(C)c3cc(F)ccc3OC)C(F)(F)F)cc12 (racemic) | 90% | 0.028 µM | 1 µM | 0.79 µM | 49% |  |  |  | 0.088 µM |  |  | 30 | Not Active |  |  | 
COc1ccc(F)cc1C(C)(C)CC(O)(Cc1cc2cc(C#N)ccc2[nH]1)C(F)(F)F (racemic) | 89% | 0.008 µM | 0.815 µM | 0.415 µM | 81% |  |  | 0.028 µM | 0.011 µM |  |  | 100 |  | 50 |  | 
COc1ccc(F)cc1C(C)(C)CC(O)(Cc1cc2ccc(C#N)cc2[nH]1)C(F)(F)F (racemic) | 91% | 0.014 µM | 0.395 µM | 0.435 µM | 98% |  |  | 0.113 µM | 0.014 µM |  |  | 30 |  | 30 |  | 
CC(C)(CC(O)(Cc1cc2ccccc2[nH]1)C(F)(F)F)c1cc(C#N)cc2c1OCC2 (racemic) | 65% | 0.015 µM | 0.71 µM | 0.405 µM | 55% |  |  | 0.356 µM | 0.104 µM |  |  | 50 |  |  |  | 
CC(C)(CC(O)(Cc1cc2ccccc2[nH]1)C(F)(F)F)c1cc(S(C)(=O)=O)cc2c1OCC2 (racemic) | 84% | 0.006 µM | > 2 µM | 0.61 µM |  | > 2 µM | 20% |  | 0.1 µM |  |  | > 300 |  | 100 |  | 
CC(C)(CC(O)(Cc1cc2cc(C#N)ccc2[nH]1)C(F)(F)F)c1cc(S(C)(=O)=O)cc2c1OCC2 (racemic) | 85% | 0.005 µM | > 2 µM | 1.45 µM | 63% | > 2 µM | 4% | 0.08 µM | 0.049 µM | < 10 mg/kg | 77% |  |  |  | inactive | 
CC(C)(CC(O)(Cc1cc2ccc(C#N)cc2[nH]1)C(F)(F)F)c1cc(S(C)(=O)=O)cc2c1OCC2 (racemic) | 89% | 0.005 µM | > 2 µM | 0.43 µM | 98% | > 2 µM | 10% | 0.125 µM | 0.039 µM | < 10 mg/kg | 66% |  |  |  |  | 66%
